Measured values taken from ChEMBL document CHEMBL4825683, “Synthesis and approbation of new neuroprotective chemicals of pyrrolyl- and indolylazine classes in a cell model of Alzheimer's disease” (Eur J Med Chem, 2021).
The source made the active and inactive calls. The rule behind the calls is not given here.

Tests used:
[1] = Inhibition of amyloid beta(1 to 42)-induced apoptosis in human MSC-NEU cells at 1 uM measured after 24 hrs by AnnexinV-Alexafluor647/propidium iodide staining based flow cytomtery relative to control; assay type: functional, MSC-NEU cell
Summary of the method: (§1)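 MSC-NEU cells: human dental-pulp mesenchymal stem cells (MSC-DP) grown in DMEM/F12 with 10% FBS, 100 units/mL penicillin and 0.1 mg/mL streptomycin at 37 °C, 5% CO2. They were then reprogrammed to a neuronal phenotype over 5 days in Neurobasal medium with B27 supplement, 3% FBS and the same antibiotics.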

[2] = target: T1, Heat shock factor protein 1 (Homo sapiens) (UniProt Q00613); assay: Activation of Hsf1 in human MSC-NEU cells assessed as increase in HSP70 substrate-binding chaperone activity at 1 uM incubated for 24 hrs by protein-protein interaction assay relative to control; assay type: cell-based; conditions: MSC-NEU cell, filed as activator; summary of the method: as §1
T1 sequence (whole entry): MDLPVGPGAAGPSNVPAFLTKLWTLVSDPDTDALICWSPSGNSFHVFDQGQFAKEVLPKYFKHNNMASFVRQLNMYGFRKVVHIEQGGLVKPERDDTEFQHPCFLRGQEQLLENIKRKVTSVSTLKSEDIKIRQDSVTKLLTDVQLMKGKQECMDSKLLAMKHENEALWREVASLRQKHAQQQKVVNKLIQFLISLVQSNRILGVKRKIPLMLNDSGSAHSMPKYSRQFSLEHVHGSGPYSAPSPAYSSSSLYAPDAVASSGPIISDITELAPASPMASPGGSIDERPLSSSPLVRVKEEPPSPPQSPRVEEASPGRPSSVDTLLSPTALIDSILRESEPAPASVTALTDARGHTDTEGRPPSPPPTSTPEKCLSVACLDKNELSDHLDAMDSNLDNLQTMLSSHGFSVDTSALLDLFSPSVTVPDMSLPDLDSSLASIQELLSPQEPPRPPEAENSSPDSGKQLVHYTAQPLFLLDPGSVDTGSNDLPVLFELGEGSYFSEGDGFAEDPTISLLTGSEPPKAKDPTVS

[3] = target: T1, Heat shock factor protein 1 (Homo sapiens); assay: Activation of Hsf1 in human MSC-NEU cells assessed as induction of HSP70 accumulation at 1 uM incubated for 24 hrs by Western blotting analysis relative to control; assay type: cell-based; conditions: MSC-NEU cell, filed as activator; summary of the method: as §1
[4] = Cytotoxicity against human MSC-NEU cells assessed as reduction in cell viability measured after 48 hrs by MTT assay; assay type: cell-based; conditions: read-out: LC50
Summary of the method: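 Human dental pulp mesenchymal stem cells (MSC-DP) were grown in DMEM/F12 with 10% FBS, penicillin and streptomycin at 37 °C and 5% CO2. They were then reprogrammed to a neuronal phenotype (MSC-NEU) over 5 days in Neurobasal medium with B27 supplement, 3% FBS and antibiotics.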

[5] = target: T1, Heat shock factor protein 1 (Homo sapiens); assay: Activation of Hsf1 in human MSC-NEU cells assessed as induction of HSP90 accumulation at 1 uM incubated for 24 hrs by Western blotting analysis relative to control; assay type: cell-based; conditions: MSC-NEU cell; for fold change (FC): filed as activator; summary of the method: as §1
[6] = Neuroprotective activity against amyloid beta (1 to 42)-stimulated human MSC-NEU cells assessed as increase in cell index incubated for 48 hrs by xCELLigence RTCA analysis; assay type: functional; summary of the method: as §1
[7] = Inhibition of amyloid beta(1 to 42)-induced apoptosis in human MSC-NEU cells assessed as reduction in caspase-3 activity at 1 uM measured after 24 hrs by fluorescence based analysis relative to control; assay type: functional, MSC-NEU cell; summary of the method: as §1
[8] = target: T1, Heat shock factor protein 1 (Homo sapiens); assay: Activation of Hsf1 in human HEK293 cells transfected with Hsp70.1pr-luc plasmid at 1 uM incubated for 24 hrs by luciferase reporter gene based luminescence assay; assay type: cell-based; conditions: filed as activator
[9] = Inhibition of amyloid beta (1 to 42)-induced cellular senescence in human MSC-NEU cells assessed as reduction in beta-galactosidase activity at 1 uM measured after 48 hrs by X-Gal staining based analysis relative to control; assay type: functional, MSC-NEU cell; summary of the method: as §1

| Structure (SMILES) | fold change (FC) [1] | fold change (FC) [2] | fold change (FC) [3] | CC50 at 48 h [4] [µM] | fold change (FC) [5] | Activity [6] [%] | fold change (FC) [7] | Activity [8] | fold change (FC) [9] | Activity [5] |
| --- | --- | --- | --- | --- | --- | --- | --- | --- | --- | --- |
| Clc1nccc(-c2c[nH]c3ccc(Br)cc23)n1 | 4.2 | 1.3 | 2.7 | 316 | 1.6 | 10 | 2.04 | Active | 1.17 | – |
| Brc1ccc2[nH]cc(-c3ncnc4ccccc34)c2c1 | 4.2 | 1.3 | 1.9 | 279 | – | 10 | 2.51 | Active | 1.04 | inactive |
| O=c1[nH]c2ccccc2nc1-c1ccc(-c2ccccc2)[nH]1 | 4.2 | 1.3 | 1.6 | 494 | 1.85 | 10 | 2.12 | Active | 1.12 | – |
| C[n+]1c2ccccc2c(-c2c[nH]c3ccc(O)cc23)c2ccccc21.[I-] | 4.2 | 1.3 | 2.2 | > 1000 | 2.1 | 10 | 2.24 | Active | 1.22 | – |
